Tests used:
[1] = target: T1, Protein kinase C gamma type (Homo sapiens, UniProt P05129); assay: Inhibitory activity of 10 uM compound against protein kinase C-gamma using histone as substrate
[2] = target: T2, Protein kinase C alpha type (Homo sapiens, UniProt P17252); assay: Inhibitory activity of 10 uM compound against protein kinase C-alpha using histone as substrate
[3] = target: T3, Protein kinase C beta type (Homo sapiens, UniProt P05771); assay: Inhibition of protein kinase C-betaII at 10 uM
Target sequence in this assay (P05771 2-671 limits assumed): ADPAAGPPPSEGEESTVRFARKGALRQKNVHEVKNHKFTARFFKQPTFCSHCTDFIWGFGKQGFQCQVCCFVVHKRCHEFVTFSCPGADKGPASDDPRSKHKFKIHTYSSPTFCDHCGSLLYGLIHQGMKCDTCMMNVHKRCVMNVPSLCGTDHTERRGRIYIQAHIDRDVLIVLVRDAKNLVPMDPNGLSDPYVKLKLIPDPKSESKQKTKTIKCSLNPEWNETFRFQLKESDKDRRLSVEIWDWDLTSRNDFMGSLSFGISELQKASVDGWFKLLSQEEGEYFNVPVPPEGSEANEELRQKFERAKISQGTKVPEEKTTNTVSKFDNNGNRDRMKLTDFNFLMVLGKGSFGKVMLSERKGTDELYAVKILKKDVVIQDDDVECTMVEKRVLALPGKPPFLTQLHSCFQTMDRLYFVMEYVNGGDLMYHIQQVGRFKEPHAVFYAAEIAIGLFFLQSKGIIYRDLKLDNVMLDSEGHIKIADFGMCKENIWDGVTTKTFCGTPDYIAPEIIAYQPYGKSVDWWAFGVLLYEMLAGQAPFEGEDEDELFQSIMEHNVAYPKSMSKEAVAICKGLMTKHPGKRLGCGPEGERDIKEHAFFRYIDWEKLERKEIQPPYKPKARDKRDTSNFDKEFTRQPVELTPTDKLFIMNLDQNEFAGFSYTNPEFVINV

[4] = target: T2, Protein kinase C alpha type; assay: Inhibitory concentration against protein kinase C-alpha using histone as substrate
[5] = target: T3, Protein kinase C beta type; assay: Inhibitory concentration against human protein kinase C-betaII using histone as substrate
Target sequence in this assay (P05771 whole entry): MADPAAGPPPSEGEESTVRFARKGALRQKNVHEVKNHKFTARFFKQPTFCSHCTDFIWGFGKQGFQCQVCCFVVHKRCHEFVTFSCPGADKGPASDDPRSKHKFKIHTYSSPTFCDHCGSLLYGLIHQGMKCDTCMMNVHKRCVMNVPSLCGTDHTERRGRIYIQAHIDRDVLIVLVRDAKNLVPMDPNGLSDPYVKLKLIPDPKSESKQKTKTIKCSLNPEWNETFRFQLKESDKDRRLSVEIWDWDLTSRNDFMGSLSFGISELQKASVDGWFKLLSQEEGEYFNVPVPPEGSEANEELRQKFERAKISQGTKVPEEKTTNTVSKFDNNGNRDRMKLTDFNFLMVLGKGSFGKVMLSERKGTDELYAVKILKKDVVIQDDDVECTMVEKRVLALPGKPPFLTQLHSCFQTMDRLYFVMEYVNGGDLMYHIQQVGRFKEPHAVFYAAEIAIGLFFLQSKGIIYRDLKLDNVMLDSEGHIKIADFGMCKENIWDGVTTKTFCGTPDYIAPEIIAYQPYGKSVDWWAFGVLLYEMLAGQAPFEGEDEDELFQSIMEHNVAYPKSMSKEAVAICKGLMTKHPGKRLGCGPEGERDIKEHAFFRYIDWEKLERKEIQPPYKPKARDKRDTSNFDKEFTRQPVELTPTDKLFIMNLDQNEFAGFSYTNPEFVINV

[6] = target: T1, Protein kinase C gamma type; assay: Inhibition of protein kinase C-gamma
[7] = target: Glycogen synthase kinase-3 beta (Homo sapiens, UniProt P49841); assay: Effective concentration of compound against glycogen synthase kinase-3 in HEK293 cells; assay type: functional, cell-based
Sequence of Glycogen synthase kinase-3 beta (P49841 whole entry): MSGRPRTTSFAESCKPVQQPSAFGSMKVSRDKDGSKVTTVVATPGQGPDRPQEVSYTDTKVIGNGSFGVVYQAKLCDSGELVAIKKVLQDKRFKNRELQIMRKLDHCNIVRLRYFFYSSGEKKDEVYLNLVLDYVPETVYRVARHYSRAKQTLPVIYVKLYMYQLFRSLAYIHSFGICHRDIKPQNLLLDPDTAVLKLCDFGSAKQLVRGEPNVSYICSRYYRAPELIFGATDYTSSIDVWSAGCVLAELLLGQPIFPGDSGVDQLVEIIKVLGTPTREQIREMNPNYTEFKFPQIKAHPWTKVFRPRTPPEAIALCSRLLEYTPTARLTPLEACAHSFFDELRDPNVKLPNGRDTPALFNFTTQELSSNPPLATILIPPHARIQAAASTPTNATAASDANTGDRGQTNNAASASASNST
Method in brief: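 HEK293 cells exposed to compound; glycogen synthase activity then measured in cell extracts as ¹⁴C-UDP glucose incorporation into glycogen. EC₅₀ averaged from triplicate determinations.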

Row | inhibition [1] | inhibition [2] | inhibition [3] | IC50 [4] | IC50 [5] | IC50 [6] | SMILES | EC50 [7]
1 | – | – | – | 4.4 µM | 0.73 µM | 5.5 µM | O=C1NC(=O)C(c2cn(CCCO)c3ncccc23)=C1c1ccccc1Cl | –
2 | – | < 50% | – | – | 2.73 µM | 8.7 µM | COc1ccccc1C1=C(c2cn(CCCNC=O)c3ncccc23)C(=O)NC1=O | –
3 | 50% | – | – | 3.6 µM | 0.27 µM | – | O=C1NC(=O)C(c2cn(CCCO)c3ncccc23)=C1c1cccc2ccccc12 | –
4 | 50% | 50% | – | – | 1.85 µM | – | O=C1NC(=O)C(c2cn(CCCO)c3ncccc23)=C1c1ccccc1C(F)(F)F | –
5 | < 50% | 50% | – | – | 1.44 µM | – | COc1ccccc1C1=C(c2cn(CCCO)c3ncccc23)C(=O)NC1=O | –
6 | – | – | – | 4.7 µM | 1.88 µM | 8.6 µM | COc1ccccc1C1=C(c2cn(CCCNS(C)(=O)=O)c3ncccc23)C(=O)NC1=O | –
7 | < 50% | 50% | – | – | 1.1 µM | – | COc1ccccc1C1=C(c2cn(CCCN)c3ncccc23)C(=O)NC1=O | –
8 | – | < 50% | – | – | 0.89 µM | 6 µM | COc1ccccc1C1=C(c2cn(CCCNS(N)(=O)=O)c3ncccc23)C(=O)NC1=O | –
9 | – | – | – | 4 µM | 1.16 µM | 3.6 µM | CN(C)CCCn1cc(C2=C(c3ccccc3Cl)C(=O)NC2=O)c2cccnc21 | –

The next lines start with the compound.

Row | SMILES | inhibition [1] | inhibition [2] | inhibition [3] | IC50 [4] | IC50 [5] | IC50 [6] | EC50 [7]
10 | O=C1NC(=O)C(c2cn(CCCO)c3ncccc23)=C1c1cccs1 | < 50% | < 50% | < 50% | – | – | – | –
11 | O=C1NC(=O)C(c2cn(CCCO)c3ncccc23)=C1c1ccc(F)cc1Cl | < 50% | – | – | 4.5 µM | 2.38 µM | – | –
12 | O=C1NC(=O)C(c2cn(CCCO)c3ncccc23)=C1c1ccccn1 | < 50% | < 50% | < 50% | – | – | – | –
13 | CN(C)CCCn1cc(C2=C(c3cccc4ccccc34)C(=O)NC2=O)c2cccnc21 | – | – | – | 1.4 µM | 0.24 µM | 2.8 µM | –
14 | CCn1cc(C2=C(c3cn(CCCO)c4ncccc34)C(=O)NC2=O)c2cccnc21 | < 50% | < 50% | – | – | 1.07 µM | – | –
15 | [Cl-].[Li+] [CHLOROLITHIUM] | – | – | – | – | – | – | > 3000 µM
